From ChEMBL document CHEMBL4152356, “Amphipathic sulfonamidobenzamides mimicking small antimicrobial marine natural products; investigation of antibacterial and anti-biofilm activity against antibiotic resistant clinical isolates” (Bioorg Med Chem, 2018) come the findings set out here.

In one assay the test system is Escherichia coli. As to the kind of experiment: Antibacterial activity against New Delhi metallo-beta-lactamase 1-producing Escherichia coli 50,676,002 clinical isolate after 24 hrs by microdilution method. Format: functional. The note with it: Escherichia coli, 50,676,002, 24 h. The essentials: (§1)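 Clinical isolate screen by broth microdilution with about 1-1.2 × 10^6 cells/ml and 24 h incubation. MIC is the lowest concentration with no growth. For isolate collections, MIC90 is the MIC inhibiting ≥90% of isolates. Multidrug resistance was defined as resistance to at least […] antimicrobial class.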

Assay [1] concerns Enterococcus faecium. As to the kind of experiment: Antibacterial activity against vancomycin resistant Enterococcus faecium 50,758,899 clinical isolate after 24 hrs by microdilution method. Format: functional. Particulars: Enterococcus faecium, 50,758,899, 24 h. The essentials: (§2)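 Broth microdilution in Mueller-Hinton broth (modified CLSI M07-A9), clinical isolates at about 1-1.2 × 10^6 cells/ml. Inoculum mixed 1:1 with serial compound dilutions; stocks made in up to 100% DMSO, final DMSO ≤1%. Incubated 24 h.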

Another assay relates to Erythrocyte. As to the kind of experiment: Hemolytic activity against human RBC measured after 1 hr. Format: cell-based. The essentials:
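Washed human RBCs from a healthy donor (heparinized) at 10% in PBS pH 7.4, mixed 9:1 with serial compound dilutions, 37 °C for 1 h. Baseline set by 0.5% DMSO in 50% PBS, 100% lysis by 0.05% Triton X-100. EC50 is the concentration giving 50% lysis.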

Assay [2] relates to Pseudomonas aeruginosa. As to the kind of experiment: Antibacterial activity against imipenem 14-type carbapenemase-producing Pseudomonas aeruginosa K4424 clinical isolate after 24 hrs by microdilution method. Format: functional. Particulars: K4424, 24 h. An outline of the steps:
as §1

The test system of a further assay is Enterococcus sp. Nature of the assay: Antibacterial activity against Enterococcus sp. clinical isolates after 24 hrs by microdilution method. Format: functional. An outline of the steps: as §1
The next assay relates to Acinetobacter baumannii. As to the kind of experiment: Antibacterial activity against oxacillinase 23-producing Acinetobacter baumannii K44-35 clinical isolate after 24 hrs by microdilution method. The class given is functional. Particulars: K44-35, 24 h. An outline of the steps: as §2
Assay [3] has as its system Staphylococcus aureus. Nature of the assay: Antibacterial activity against methicillin resistant Staphylococcus aureus NCTC 10442 clinical isolate after 24 hrs by microdilution method. Format: functional. Particulars: NCTC 10442, 24 h. An outline of the steps: as §2
The subject of another assay is Klebsiella pneumoniae. Nature of the assay: Antibacterial activity against Verona integron-encoded metallo-beta-lactamase 1-producing Klebsiella pneumoniae 50,667,959 clinical isolate after 24 hrs by microdilution method. Format: functional. The note with it: Klebsiella pneumoniae, 50,667,959, 24 h. An outline of the steps: as §1
Assay [4] deals with Staphylococcus epidermidis. As to the kind of experiment: Antibacterial activity against methicillin resistant Staphylococcus epidermidis RP62A ATCC 35984/CCUG 31568 after 48 hrs by microdilution method. The class given is functional. Particulars: RP62A ATCC 35984/CCUG 31568, 48 h. The essentials:
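Broth microdilution (modified CLSI M07-A9) against the MRSE reference strain. Inoculum of about 2.5-3 × 10^4 cells/ml in Mueller-Hinton broth mixed 1:1 with serial compound dilutions; final DMSO ≤1%. Incubated 35 °C, 48 h.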

For assay [5], the system named is Enterococcus faecium. As to the kind of experiment: Antibacterial activity against vancomycin resistant Enterococcus faecium 50,901,530 clinical isolate after 24 hrs by microdilution method. The note with it: Enterococcus faecium, 50,901,530, 24 h. The class given is functional. The essentials: as §2
In assay [6] the test system is Corynebacterium glutamicum. As to the kind of experiment: Antibacterial activity against Corynebacterium glutamicum ATCC 13032 after 48 hrs by microdilution method. Format: functional. Particulars: ATCC 13032, 48 h. The essentials: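 Broth microdilution (CLSI M07-A9, modified) in Mueller-Hinton broth; inoculum about 2.5-3 × 10^4 cells/ml mixed 1:1 with serial compound dilutions. Stock solutions in up to 100% DMSO, final DMSO ≤1%. Incubated 35 °C for 48 h.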

The test system of assay [7] is Pseudomonas aeruginosa. Nature of the assay: Antibacterial activity against Verona integron-encoded metallo-beta-lactamase-producing Pseudomonas aeruginosa 50,692,520 clinical isolate after 24 hrs by microdilution method. Format: functional. The note with it: Pseudomonas aeruginosa, 50,692,520, 24 h. The essentials:
as §1

Assay [8] relates to Staphylococcus aureus. As to the kind of experiment: Antibacterial activity against methicillin resistant Staphylococcus aureus N315 clinical isolate after 24 hrs by microdilution method. Format: functional. Particulars: N315, 24 h. The essentials:
as §2

Another assay relates to MRC5. Nature of the assay: Cytotoxicity against human MRC5 cells after 72 hrs by MTS assay. The class given is cell-based. Particulars: MRC5, 72 h. An outline of the steps: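 MRC-5 lung fibroblasts in DMEM with 10% FBS, 37 °C, 5% CO2; seeded at 4000 cells/well, adhered 24 h, medium replaced. Two-fold dilutions up to 100 µg/ml for 72 h, then MTS for 1 h and absorbance at 485 nm. Controls were 1% DMSO (negative) and 0.5% Triton X-100 (positive). EC50 is the concentration giving 50% inhibition of survival.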

Assay [9] has as its system Staphylococcus aureus. Nature of the assay: Antibacterial activity against methicillin resistant Staphylococcus aureus WIS clinical isolate after 24 hrs by microdilution method. The class given is functional. The essentials: as §2
Assay [10] deals with Staphylococcus aureus. As to the kind of experiment: Antibacterial activity against methicillin resistant Staphylococcus aureus 85/2082 clinical isolate after 24 hrs by microdilution method. Format: functional. Particulars: 85/2082, 24 h. An outline of the steps: as §2
For a further assay, the system named is Bacillus subtilis. Nature of the assay: Induction of membrane disruption in Bacillus subtilis 168 expressing luciferase at 4 ug/ml […] by luminescence assay. The class given is functional, organism-based. Particulars: subsp. subtilis str. 168.

Calls of active or inactive are those of the source.

Take `CC(C)(C)c1cc(C(C)(C)C)cc(S(=O)(=O)Nc2cc3ccccc3cc2C(=O)NCCNC(=N)N)c1.Cl`: the MIC against Escherichia coli is over 32 µg/mL; against Enterococcus faecium [1], 8 µg/mL; in the assay on Pseudomonas aeruginosa [2], over 64 µg/mL; in the assay on Enterococcus sp., 8 µg/mL; in the assay on Acinetobacter baumannii, 32 µg/mL; with Staphylococcus aureus [3] it was 8 µg/mL. Moreover, the MIC was at least 32 µg/mL in the assay on Klebsiella pneumoniae; 4 µg/mL in assay [4]; 8 µg/mL against Enterococcus faecium [5]; 2 µg/mL in assay [6]; at least 64 µg/mL against Pseudomonas aeruginosa [7]; 4 µg/mL against Staphylococcus aureus [8]. For the same compound, the MIC against Staphylococcus aureus [9] and in the assay with Staphylococcus aureus [10] was 8 µg/mL throughout. Further, the 50% effective concentration (EC50) with Erythrocyte was found to be 25 µg/mL; in the assay on MRC5, 55 µg/mL.
For `CN(c1ccc(C(=O)NCCCNC(=N)N)cc1)S(=O)(=O)c1cc(C(C)(C)C)cc(C(C)(C)C)c1.Cl`, the result in the assay on Bacillus subtilis was Active. Besides, the MIC with Escherichia coli was at least 32 µg/mL; in the assay on Enterococcus faecium [1], 8 µg/mL; with Pseudomonas aeruginosa [2], 32 µg/mL; with Enterococcus sp. it was 8 to 16 µg/mL; against Acinetobacter baumannii, at least 32 µg/mL; against Staphylococcus aureus [3] it was 8 µg/mL. The minimum inhibitory concentration (MIC) was at least 32 µg/mL in the assay on Klebsiella pneumoniae; 4 µg/mL in assay [4]; 16 µg/mL in the assay on Enterococcus faecium [5]; 2 µg/mL in [6]; 32 µg/mL in the assay with Pseudomonas aeruginosa [7]; 8 µg/mL in the assay on Staphylococcus aureus [8]. For the same compound, the MIC in the assay with Staphylococcus aureus [9] and against Staphylococcus aureus [10] was 8 µg/mL in each case. Moreover, the EC50 in the assay on Erythrocyte worked out at 55 µg/mL; in the assay with MRC5 it was 36 µg/mL.
